One series deals with BGC-823. In words: Antiproliferative activity against human BGC823 cells after 24 hrs by MTT assay. The series is classed as functional, cell-based. The conditions noted are these: BGC-823, 24 h. The procedure, abridged:
(§1)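 Cells grown at 37 °C in humidified 5% CO2 with benzylpenicillin and streptomycin. Compounds came from 0.01 mol/L DMSO stocks and were tested at eight two-fold dilutions in triplicate, with medium-only controls, for 24 h. MTT absorbance was read at 570 nm. Survival = A_treatment/A_control × 100. IC50 is the concentration giving 50% viability inhibition, as the mean of two separate experiments.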
In general terms: Tetrazolium assays rely on reduction of a dye to a coloured formazan, in cell work by metabolically active cells.

The next series concerns HepG2. The series is described as follows: Antiproliferative activity against human HepG2 cells after 24 hrs by MTT assay. Type of series: functional, cell-based. As to conditions: HepG2, 24 h. Put shortly:
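Tetrazolium MTT viability test; cells exposed to compound 24 h, absorbance read at 570 nm. Survival ratio = A treated / A control × 100%; IC50 is the concentration giving 50% loss of viability. Eight concentrations in two-fold dilutions, triplicate wells, mean of two separate experiments. Compounds dissolved in DMSO (0.01 mol/L stock); control wells received medium only.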

In the next series the test system is SMMC-7721. The series is described as follows: Antiproliferative activity against human SMMC7721 cells after 24 hrs by MTT assay. Type of series: functional, cell-based. As to conditions: SMMC-7721, 24 h. The procedure, abridged: as §1
For the next series, the system named is MCF7. The series is described as follows: Antiproliferative activity against human MCF7 cells after 24 hrs by MTT assay. Type of series: functional, cell-based. As to conditions: MCF7, 24 h. Put shortly: as §1
Series [1] has as its system Heps hepatoma (Mus musculus). The series is described as follows: Antitumor activity against murine Heps hepatoma cells transplanted in Kunming mouse assessed as tumor growth inhibition at 20 mg/kg, iv administered 24 hrs after tumor implantation one dose per two day for total of four treatment measured after 24 hrs last postdose relative to control.
A further series deals with Mus musculus. In words: Toxicity in Kunming mouse xenografted with human HepG2 cells assessed as change in body weight at 20 mg/kg, iv administered 24 hrs after tumor implantation one dose per two day for total of four treatment measured after 24 hrs last postdose (reference value: 20.90 +/- 1.29 g). As to conditions: in vivo. For orientation: Xenograft models place foreign cells or tissue in a host animal.

As usually defined, the IC50 is the concentration needed to halve the response being measured. A high value points to weaker potency in that assay. Take `CC(C)=CCC12OC(C)(C)C3CC(C=C4C(=O)c5ccc(O)cc5OC431)C2=O` (stereo not given): the IC50 in the series on BGC-823 stood at 17.6 µM; in the series on HepG2, 23.4 µM; in the series with SMMC-7721, 12.3 µM; in the series on MCF7 it was 12.4 µM.
Take `CC(C)=CCC12OC(C)(C)C3CC(C=C4C(=O)CC(C)OC431)C2=O` (stereo not given): the 50% inhibitory concentration (IC50) in the series with BGC-823 is 81.1 µM; in the series with HepG2, 95 µM; in the series with SMMC-7721, 147 µM; with MCF7, 68.3 µM.
As for `CC(C)=CCC12OC(C)(C)C3CC(C=C4C(=O)c5cc(O)ccc5OC431)C2=O` (stereo not given), the IC50 worked out at 32.5 µM with BGC-823, 12.3 µM with HepG2, 20 µM in the series on SMMC-7721 and 20.6 µM in the series with MCF7.
On to `CC(C)=CCC12OC(C)(C)C3CC(C=C4C(=O)c5cccc(O)c5OC431)C2=O` (stereo not given), for which the IC50 in the series with BGC-823 amounted to 19.3 µM; in the series with HepG2, 14.3 µM; in the series with SMMC-7721 it was 11.7 µM; in the series on MCF7, 19.4 µM.
Consider `CC(C)=CCC12OC(C)(C)C3CC(C=C4C(=O)c5ccccc5OC431)C2=O` (stereo not given), for which the IC50 with BGC-823 turned out to be 20.3 µM; in the series on HepG2 it was 6.77 µM; in the series on SMMC-7721, 10.5 µM; with MCF7 it was 13.9 µM.
The term inhibition in vivo denotes the percentage by which the read-out fell short of the control. Turning to `CC(C)=CCC[C@]1(C)C=Cc2c(O)c3c(c(CC=C(C)C)c2O1)O[C@]12C(=C[C@@H]4C[C@H]1C(C)(C)O[C@@]2(C/C=C(/C)C(=O)O)C4=O)C3=O` [GAMBOGIC ACID], the IC50 with BGC-823 was found to be 2.35 µM; in the series with SMMC-7721, 3.2 µM; with MCF7, 2.19 µM. Moreover, in series [1], the inhibition in vivo at 20 mg/kg was found to be 45.3%. For the same molecule, in the series on Mus musculus, the Activity turned out to be 27.6 g.
